Series [1] addresses T1, Salicyl-AMP ligase / salicyl-S-ArCP synthetase (Mycobacterium tuberculosis, UniProt P71716).
T1 sequence (P71716 whole entry): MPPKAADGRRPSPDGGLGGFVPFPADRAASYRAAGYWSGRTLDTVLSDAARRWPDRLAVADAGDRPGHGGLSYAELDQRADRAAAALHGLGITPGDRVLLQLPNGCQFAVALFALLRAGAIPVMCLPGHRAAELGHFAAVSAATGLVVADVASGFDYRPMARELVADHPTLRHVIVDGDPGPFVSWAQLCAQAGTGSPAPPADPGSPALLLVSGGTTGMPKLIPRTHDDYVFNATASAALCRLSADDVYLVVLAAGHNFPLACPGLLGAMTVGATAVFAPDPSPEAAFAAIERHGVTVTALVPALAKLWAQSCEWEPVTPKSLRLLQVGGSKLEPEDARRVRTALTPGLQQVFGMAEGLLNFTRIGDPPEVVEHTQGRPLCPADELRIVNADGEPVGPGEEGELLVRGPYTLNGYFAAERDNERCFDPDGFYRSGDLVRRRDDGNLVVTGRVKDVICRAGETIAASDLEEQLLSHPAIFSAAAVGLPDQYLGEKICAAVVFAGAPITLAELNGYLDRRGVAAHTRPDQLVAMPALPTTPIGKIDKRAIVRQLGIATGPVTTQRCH
The series is described as follows: Inhibition of Mycobacterium tuberculosis recombinant MbtA expressed in Escherichia coli by ATP-PPi exchange assay. As to conditions: read-out: Ki(app).

Series [2] concerns Mycobacterium tuberculosis. As to the kind of experiment: Antitubercular activity against Mycobacterium tuberculosis H37Rv in iron-replete GAST medium after 10 to 14 days by broth dilution method. Format: functional. The essentials: (§1)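 MIC99 by broth microdilution in quadruplicate in GAST, either iron-deficient or supplemented with 200 µM FeCl3. Compounds were added from DMSO stocks, with DMSO-treated controls. Inoculum was 10⁴-10⁵ cells/assay, incubation 37 °C for 10-14 days, and growth read as OD620. MIC99 is the lowest concentration completely inhibiting observable growth.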
(In general: In broth dilution the organism is exposed to a series of concentrations in liquid medium.)

Series [3] relates to Mycobacterium tuberculosis. The series is described as follows: Antitubercular activity against Mycobacterium tuberculosis H37Rv in iron-deficient GAST medium after 10 to 14 days by broth dilution method. Type of series: functional. The essentials: as §1
The test system of another series is Vero. As to the kind of experiment: Cytotoxicity against african green money Vero cells after 48 hrs by MTT assay. Type of series: cell-based. Conditions: Chlorocebus sabaeus.
For series [4], the system named is Mycobacterium tuberculosis. As to the kind of experiment: Ratio of MIC99 for Mycobacterium tuberculosis H37Rv in iron-replete GAST medium to MIC99 for Mycobacterium tuberculosis H37Rv in iron-deficient GAST medium. Format: functional.
Series [5] in a line: Therapeutic index, ratio of IC50 for african green money Vero cells to MIC99 for Mycobacterium tuberculosis H37Rv. Format: cell-based. As to conditions: monkey.
Another series is filed under the species Oryctolagus cuniculus. As to the kind of experiment: Inhibition of protein synthesis in T7 coupled rabbit reticulocyte system by luciferase based translation assay. Format: functional.

In brackets after ≈: the same amount, converted by molar mass. Activity calls are given as the source filed them. The calls are words filed in the database; no cut-off is given here.

`Nc1ncnc2c1nc(N)n2[C@@H]1O[C@H](COS(=O)(=O)NC(=O)c2ccccc2O)[C@@H](O)[C@H]1O`: the Ki in series [1] worked out at 183000 nM. Further, the MIC99 in series [2] and in series [3] was more than 50 µM in each case. Further, in the series on Vero, the IC50 is more than 100000 nM.
`O=C(NS(=O)(=O)OC[C@H]1O[C@@H](n2cnc3c(NCc4ccccc4)ncnc32)[C@H](O)[C@@H]1O)c1ccccc1O`: in series [1], the Ki is 8260 nM. Also, the MIC99 in series [2] and in series [3] was more than 100 µM in each case. The compound further had an IC50 in the series on Vero of more than 100000 nM.
As to `CCN(CC)CC.Nc1nc(C#Cc2ccccc2)nc2c1ncn2[C@@H]1O[C@H](COS(=O)(=O)NC(=O)c2ccccc2O)[C@@H](O)[C@H]1O`, the Ki in series [1] was found to be 0.4 nM. Also, in series [4], the Ratio is recorded as 8. The MIC99 in series [2] stood at 0.39 µM; in series [3], 0.049 µM. The IC50 in the series on Vero was more than 100000 nM. In addition, the selectivity ratio in series [5] was more than 2000.
For the compound `CCCNc1ncnc2c1ncn2[C@@H]1O[C@H](COS(=O)(=O)NC(=O)c2ccccc2O)[C@@H](O)[C@H]1O.CCN(CC)CC`, in series [1], the Ki amounted to 3.5 nM. For the same compound, the Ratio in series [4] is listed as 4. Also, the values for the MIC99 in series [2] and in series [3] were 1.56 µM and 0.39 µM, respectively. The compound also came in with an IC50 in the series with Vero of more than 100000 nM.
In the same order, the values of `CCN(CC)CC.Nc1ncnc2c1ccn2[C@@H]1O[C@H](COS(=O)(=O)NC(=O)c2ccccc2O)[C@@H](O)[C@H]1O` are 24.3 nM, 8, 50 µM, 6.25 µM and more than 100000 nM.
`Nc1nc(-c2ccc(-c3ccccc3)cc2)nc2c1ncn2[C@@H]1O[C@H](COS(=O)(=O)NC(=O)c2ccccc2O)[C@@H](O)[C@H]1O`: in series [1], the Ki is 0.99 nM. Further, the MIC99 in series [2] was more than 50 µM; in series [3], 25 µM (≈ 15.5 µg/mL). The IC50 with Vero was more than 100000 nM.
Regarding `Nc1nc(-c2ccccc2)nc2c1ncn2[C@@H]1O[C@H](COS(=O)(=O)NC(=O)c2ccccc2O)[C@@H](O)[C@H]1O`, the MIC99 was 0.39 µM (≈ 0.212 µg/mL) in series [2] and 0.049 µM (≈ 0.0266 µg/mL) in series [3]. In the series on Vero, the IC50 was more than 100000 nM.
For the compound `CN(C)c1ncnc2c1ncn2[C@@H]1O[C@H](COS(=O)(=O)NC(=O)c2ccccc2O)[C@@H](O)[C@H]1O`, the Ki in series [1] was determined as 380 nM. This compound yielded an MIC99 in series [3] of 50 µM (≈ 24.7 µg/mL). The compound also gave an IC50 in the series with Vero of more than 100000 nM.
With `Nc1nc(-c2ccccc2-c2ccccc2)nc2c1ncn2[C@@H]1O[C@H](COS(=O)(=O)NC(=O)c2ccccc2O)[C@@H](O)[C@H]1O`, the Ki in series [1] worked out at 47 nM. Further, the MIC99 in series [2] and in series [3] was more than 50 µM each time. This compound registered a 50% inhibitory concentration (IC50) in the series with Vero of more than 100000 nM.
Take `Nc1nc(-c2cccc(-c3ccccc3)c2)nc2c1ncn2[C@@H]1O[C@H](COS(=O)(=O)NC(=O)c2ccccc2O)[C@@H](O)[C@H]1O`: the Ki in series [1] was 1.4 nM. Moreover, the MIC99 in series [2] was more than 50 µM; in series [3], 25 µM (≈ 15.5 µg/mL). In the series on Vero, this compound gave an IC50 of more than 100000 nM.
In the same order, the values of `CC(C)CNc1ncnc2c1ncn2[C@@H]1O[C@H](COS(=O)(=O)NC(=O)c2ccccc2O)[C@@H](O)[C@H]1O` are 1140 nM, more than 100 µM, more than 100 µM and more than 100000 nM.
For `CCN(CC)CC.Nc1nc(I)nc2c1ncn2[C@@H]1O[C@H](COS(=O)(=O)NC(=O)c2ccccc2O)[C@@H](O)[C@H]1O`, the Ki in series [1] was 3.03 nM. Moreover, in series [4], the Ratio is recorded as 16. Further, the MIC99 is 3.12 µM in series [2] and 0.19 µM in series [3]. Moreover, the IC50 in the series with Vero was more than 100000 nM.
As to `[N-]=[N+]=Nc1nc2c(N)ncnc2n1[C@@H]1O[C@H](COS(=O)(=O)NC(=O)c2ccccc2O)[C@@H](O)[C@H]1O`, the Ki in series [1] is 42500 nM. The MIC99 in series [2] and in series [3] was more than 50 µM each time. For the same compound, in the series on Vero, the IC50 is more than 100000 nM.
`O=C(NS(=O)(=O)OC[C@H]1O[C@@H](n2cnc3c(NC4CCCC4)ncnc32)[C@H](O)[C@@H]1O)c1ccccc1O`: the Ki in series [1] came to 9410 nM. Also, the MIC99 in series [2] and in series [3] was more than 100 µM throughout. The IC50 in the series on Vero was more than 100000 nM.
On to `CCN(CC)CC.O=C(NS(=O)(=O)OC[C@H]1O[C@@H](n2cnc3c(NC4CC4)ncnc32)[C@H](O)[C@@H]1O)c1ccccc1O`, for which the Ki in series [1] was determined as 1.85 nM. The Ratio in series [4] worked out at 64. Moreover, the MIC99 was determined as 6.25 µM in series [2] and 0.098 µM in series [3]. Also, in the series with Vero, the IC50 was more than 100000 nM.
The like results for `CCN(CC)CC.Nc1cccc2c1ccn2C1CC(COS(=O)(=O)NC(=O)c2ccccc2O)[C@@H](O)[C@H]1O` (single isomer, unassigned) were, in that order, 20.1 nM, 8, 50 µM, 6.25 µM and more than 100000 nM.
For the compound `O=C(NS(=O)(=O)OC[C@H]1O[C@@H](n2cnc3c(NC4CCC4)ncnc32)[C@H](O)[C@@H]1O)c1ccccc1O`, the Ki in series [1] turned out to be 124 nM. The MIC99 in series [2] and in series [3] was more than 100 µM each time. This compound returned an IC50 in the series with Vero of more than 100000 nM.
For the compound `CC(C)Nc1ncnc2c1ncn2[C@@H]1O[C@H](COS(=O)(=O)[N-]C(=O)c2ccccc2O)[C@@H](O)[C@H]1O.[Na+]`, in series [1], the Ki is 7 nM. In addition, in series [4], the Ratio was more than 4. Besides, the MIC99 in series [2] was more than 100 µM; in series [3] it was 25 µM. Moreover, the IC50 with Vero was more than 100000 nM.
Take `CNc1ncnc2c1ncn2[C@@H]1O[C@H](COS(=O)(=O)[N-]C(=O)c2ccccc2O)[C@@H](O)[C@H]1O.[Na+]`: in series [1], the Ki was determined as 1.6 nM. The Ratio in series [4] was 4. Also, the MIC99 in series [2] is 1.56 µM; in series [3] it was 0.39 µM. The compound further returned an IC50 in the series with Vero of more than 100000 nM.
Take `Nc1ncnc2c1nc(Br)n2[C@@H]1O[C@H](COS(=O)(=O)NC(=O)c2ccccc2O)[C@@H](O)[C@H]1O`: the Ki in series [1] came to 2050 nM. The MIC99 in series [2] and in series [3] was more than 50 µM throughout. Besides, the IC50 in the series with Vero was more than 100000 nM.
On to `CCNc1ncnc2c1ncn2[C@@H]1O[C@H](COS(=O)(=O)[N-]C(=O)c2ccccc2O)[C@@H](O)[C@H]1O.[Na+]`, for which the Ki in series [1] was 4.4 nM. For the same compound, in series [4], the Ratio is on record as 4. Also, the results for the MIC99 in series [2] and in series [3] were 1.56 µM and 0.39 µM, respectively. The compound also came in with an IC50 in the series on Vero of more than 100000 nM.
Consider `CCN(CC)CC.Nc1nc(Nc2ccccc2)nc2c1ncn2[C@@H]1O[C@H](COS(=O)(=O)NC(=O)c2ccccc2O)[C@@H](O)[C@H]1O`, for which the Ki in series [1] is 0.94 nM. Moreover, the Ratio in series [4] is reported as 8. For the same compound, the MIC99 in series [2] was 0.39 µM; in series [3], 0.049 µM. The compound also had an IC50 in the series with Vero of more than 100000 nM. Also, the selectivity ratio in series [5] is more than 2000.
Regarding `Nc1ncnc2c1ncn2[C@@H]1O[C@H](COS(N)(=O)=O)[C@@H](O)[C@H]1O`, the result in the series listed under Oryctolagus cuniculus was Active.
In the case of `O=C(NS(=O)(=O)OC[C@H]1O[C@@H](n2cnc3c(=O)[nH]cnc32)[C@H](O)[C@@H]1O)c1ccccc1O`, in series [1], the Ki amounted to 800 nM. In addition, the MIC99 in series [2] and in series [3] was more than 100 µM each time. This compound also showed an IC50 with Vero of more than 100000 nM.

As a reminder, the MIC99 is the lowest concentration that inhibits either 99% of growth or 99% of the strains tested, depending on the study. The IC50 is the concentration needed to halve the response being measured.

The record behind these values is ChEMBL document CHEMBL1157357, “Inhibition of siderophore biosynthesis in Mycobacterium tuberculosis with nucleoside bisubstrate analogues: structure-activity relationships of the nucleobase domain of 5'-O-[N-(salicyl)sulfamoyl]adenosine” (J Med Chem, 2008).
